From the RNAGym collection of RNA variant scans (doi:10.1002/anie.201605470)

B1: Osa-1-4 twister ribozyme (parent)
chain: CCGCCUAACACUGCCAAUGCCGGUCCCAAGCCCGGAUAAAAGUGGAGGGGGCGG

Variants of: B1
Assay: self-cleavage, relative activity (ratio to wild type); higher = more cleavage; co-transcriptional
Procedure, shortened: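 Relative activity is the fraction cleaved divided by that of the wild-type ribozyme. The library came from a DNA template for a 54-nucleotide Oryza sativa twister ribozyme, doped at the 48 positions downstream of the cleavage site with 97 % wild-type base and 1 % of each other base. After 2 h of in vitro transcription at 37 °C with co-transcriptional self-cleavage, the RNA was reverse-transcribed with a template-switching oligonucleotide, amplified by PCR and deep-sequenced, and reads with or without upstream sequence gave the cleavage status.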

Variant	self-cleavage
A16U G35A	0.76
A16U G35C	0.17
A16U G35U	0.82
A17C G54A	0.9
A17C G54C	0.87
A17C G54U	0.91
A17C A29U	0.04
A17C A29C	0.03
A17C A29G	0.05
A17C G44U	0.7
A17C G44C	0.72
A17C G44A	0.81
A17G C9G	0.78
A17G C9A	0.33
A17G C9U	0.47
A17C A36G	0.75
A17C A36U	0.66
A17C A36C	0.21
A17G G19C	0.29
A17G G19U	0.52
A17G G19A	0.95
A17C A41G	0.68
A17C A41C	0.68
A17C A41U	0.81

Variant	self-cleavage
A17G C33U	0.19
A17G C33G	0.07
A17G C33A	0.18
A17G G42C	0.08
A17G G42A	0.58
A17G G42U	0.21
A16U G45C	0.04
A16U G45A	0.36
A16U G45U	0.1
A16U G19A	0.89
A16U G19C	0.09
A16U G19U	0.26
A17C C26G	0.07
A17C C26A	0.03
A17C C26U	0.19
A17C A38C	0.71
A17C A38U	0.66
A17C A38G	0.78
A16U U24A	0.15
A16U U24G	0.02
A16U U24C	0.29
A17G C15A	0.78
A17G C15G	0.71
A17G C15U	0.71

Variant	self-cleavage
A17G A38G	0.99
A17G A38C	0.96
A17G A38U	0.97
A17C G48A	0.05
A17C G48C	0.03
A17C G48U	0.03
A17C C9G	0.12
A17C C9U	0.1
A17C C9A	0.08
A17C G45U	0.14
A17C G45C	0.05
A17C G45A	0.24
A16U U37A	0.83
A16U U37C	1.06
A16U U37G	1
A17C A46C	0.05
A17C A46U	0.05
A17C A46G	0.05
A17G A28C	0.93
A17G A28G	0.42
A17G A28U	0.87
A17G G34A	0.73
A17G G34U	0.57
A17G G34C	0.41

Variant	self-cleavage
A17G G35A	0.79
A17G G35C	0.66
A17G G35U	0.77
A17G C26U	0.88
A17G C26A	0.08
A17G C26G	0.12
A16U G48U	0.06
A16U G48C	0.07
A16U G48A	0.08
A17G G47C	0.17
A17G G47A	0.46
A17G G47U	0.43
A16U G47C	0.08
A16U G47U	0.2
A16U G47A	0.24
A17C G53U	0.36
A17C G53C	0.1
A17C G53A	0.86
A16U G23C	0.06
A16U G23U	0.09
A16U G23A	0.49
A17G A40C	0.09
A17G A40G	0.89
A17G A40U	0.83

Variant	self-cleavage
A17C A40G	0.28
A17C A40U	0.16
A17C A40C	0.06
A17G C27A	0.35
A17G C27U	0.29
A17G C27G	0.13
A17G C11G	0.3
A17G C11A	0.5
A17G C11U	0.68
A16U G22C	0.11
A16U G22U	0.84
A16U G22A	0.99
A17G G30A	0.05
A17G G30C	0.06
A17G G30U	0.05
A17G G44A	0.88
A17G G44C	0.88
A17G G44U	0.74
A17C U12C	0.08
A17C U12A	0.15
A17C U12G	0.18
A16U C26A	0.03
A16U C26U	0.9
A16U C26G	0.11

Variant	self-cleavage
A16U G13C	0.02
A16U G13U	0.02
A16U G13A	0.09
A17C U43A	0.64
A17C U43C	0.58
A17C U43G	0.26
A16U U12G	0.16
A16U U12C	0.47
A16U U12A	0.92
A17C G50C	0.9
A17C G50U	0.86
A17C G50A	0.51
A17G A8U	0.49
A17G A8C	0.12
A17G A8G	0.63
A17C G22C	0.05
A17C G22U	0.06
A17C G22A	0.21
A17C C52A	0.87
A17C C52G	0.9
A17C C52U	0.78
A17G A7C	0.08
A17G A7G	0.49
A17G A7U	0.1

Variant	self-cleavage
A17G G48C	0.13
A17G G48A	0.15
A17C G30U	0.03
A17C G30C	0.03
A17C G30A	0.04
A17G	0.97
A17C	0.76
A17C A7C	0.08
A17C A7U	0.06
A17C A7G	0.1
A17C C20U	0.78
A17C C20A	0.58
A17C C20G	0.1
A17C G49U	0.05
A17C G49A	0.05
A17C G49C	0.04
A16U G34A	0.73
A16U G34C	0.51
A16U G34U	0.67
A17C G23U	0.04
A17C G23C	0.03
A17C G23A	0.07
A17G G23U	0.08
A17G G23C	0.08

Variant	self-cleavage
A17G G23A	0.43
A16U C52U	0.92
A16U C52A	0.97
A16U C52G	0.92
A16U G49U	0.11
A16U G49A	0.11
A16U G49C	0.06
A17G C20G	0.19
A17G C20A	0.89
A17G C20U	0.97
A17C G35A	0.6
A17C G35C	0.45
A17C G35U	0.6
A16U G30U	0.03
A16U G30C	0.04
A16U G30A	0.03
A17C G34C	0.14
A17C G34U	0.26
A17C G34A	0.34
A17C U18C	0.57
A17C U18A	0.78
A17C U18G	0.79
A16U C21U	0.95
A16U C21G	0.05

Variant	self-cleavage
A16U C21A	0.66
A17C G47C	0.05
A17C G47A	0.07
A17C G47U	0.09
A17C C11U	0.14
A17C C11G	0.05
A17C C11A	0.06
A17G G22U	0.79
A17G G22C	0.15
A17G G22A	0.97
A17G A41C	0.9
A17G A41G	0.94
A17G A41U	0.94
A17C A8C	0.08
A17C A8U	0.06
A17C A8G	0.12
A17C C32A	0.06
A17C C32U	0.05
A17C C32G	0.08
A16U G51C	0.16
A16U G51A	0.64
A16U G51U	0.39
A17G C52A	0.95
A17G C52G	0.9

Variant	self-cleavage
A17G C52U	1.01
A17G A39U	0.95
A17G A39C	0.91
A17G A39G	0.94
A17C U37C	0.85
A17C U37G	0.81
A17C U37A	0.41
A16U C31U	0.74
A16U C31G	0.07
A16U C31A	0.03
A17C A28C	0.6
A17C A28G	0.05
A17C A28U	0.29
A17G C25G	0.13
A17G C25A	0.21
A17G C25U	0.87
A17C C21U	0.69
A17C C21A	0.15
A17C C21G	0.05
A16U C27A	0.2
A16U C27G	0.06
A16U C27U	0.17
A17G C21G	0.09
A17G C21U	0.98

Variant	self-cleavage
A17G C21A	0.8
A17C C31G	0.05
A17C C31A	0.03
A17C C31U	0.16
A17G C31G	0.22
A17G C31A	0.05
A17G C31U	0.9
A17C G51U	0.22
A17C G51A	0.32
A17C G51C	0.13
A17C A39U	0.73
A17C A39G	0.86
A17C A39C	0.52
A17G A29U	0.27
A17G A29C	0.07
A17G A29G	0.35
A17G A46G	0.07
A17G A46U	0.09
A17G A46C	0.1
A17C U24A	0.03
A17C U24G	0.02
A17C U24C	0.05
A16U U43G	0.33
A16U U43C	0.36

Variant	self-cleavage
A16U U43A	0.85
A17C C27U	0.06
A17C C27A	0.06
A17C C27G	0.03
A16U C33U	0.71
A16U C33G	0.04
A16U C33A	0.11
A17G G13A	0.23
A17G G13U	0.04
A17G G13C	0.03
A16U U18A	0.89
A16U U18C	0.87
A16U U18G	0.66
A17G C32U	0.19
A17G C32A	0.07
A17G C32G	0.15
A17G C14G	0.29
A17G C14U	0.69
A17G C14A	0.19
A16U G50C	0.95
A16U G50A	0.67
A16U G50U	0.94
A17C C14A	0.1
A17C C14U	0.64

Variant	self-cleavage
A17C C14G	0.25
A17C G13A	0.04
A17C G13C	0.04
A17C G13U	0.02
A16U G54U	0.94
A16U G54A	0.93
A16U G54C	0.88
A16U G44A	0.94
A16U G44U	0.92
A16U G44C	0.91
A16U C20G	0.15
A16U C20U	0.89
A16U C20A	0.69
A17C C25U	0.18
A17C C25A	0.04
A17C C25G	0.03
A16U C25U	0.84
A16U C25A	0.11
A16U C25G	0.08
A17G A36C	0.82
A17G A36U	1.01
A17G A36G	0.99
A16U G53A	0.85
A16U G53U	0.4

Variant	self-cleavage
A16U G53C	0.1
A17C C33A	0.05
A17C C33U	0.16
A17C C33G	0.04
A17C G42C	0.21
A17C G42U	0.57
A17C G42A	0.5
A16U C32U	0.13
A16U C32A	0.08
A16U C32G	0.11
A17C C15U	0.77
A17C C15G	0.64
A17C C15A	0.7
A17C G19C	0.04
A17C G19U	0.04
A17C G19A	0.06
A17G G45U	0.17
A17G G45A	0.43
A17G G45C	0.07
A16U G42U	0.73
A16U G42A	0.8
A16U G42C	0.33
